Assay results published in the array DNA melting data of Ke et al. (doi:10.1101/2024.01.08.574731).

Experiments:
[1] = melting temperature; fluorescence melt of hairpins on a sequencing array, two-state fit, raised by 9.35 °C to match UV melts; conditions: sodium 0.088 M
Method in brief: (§1)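 On a sequenced MiSeq flow cell, library hairpins with annealed Cy3 and quencher oligos were imaged for Cy3 fluorescence in 2.5 °C steps up to 60 °C, in 50 mM Na-HEPES pH 8.0, 25 mM NaCl. Normalisation used pre-quench Cy3 and control constructs. Bootstrapped two-state fits gave melting temperature and folding enthalpy, combined by inverse variance across four replicates and with fitted temperatures raised by 9.35 °C to match UV melts.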

[2] = folding enthalpy; higher = less favourable; fluorescence melt of hairpins on a sequencing array, two-state fit; conditions: sodium 0.088 M
Method in brief: as §1

Sequence	Tm [1] [°C]	folding enthalpy [2] [kJ/mol]
GTGACACCGAAAGGTCAC (((..(((....))))))	47.8	-105
GTGACACGAAAGTGCAC (((.(((....))))))	53.2	-72.2
GTGACATCGAAAGATCAC (((..(((....))))))	33	-67.9
GTGACCACGAAAGTGCAC (((..(((....))))))	32	-50.2
GTGACCCGAAAGGGACAC (((.(((....))).)))	61.8	-168
GTGACCGAAAGGTACCAC ((((((....)))..)))	35.1	-48.7
GTGACCGAAAGGTCGCAC ((((((....)))..)))	58.6	-46.5
GTGACCGAAAGGTTACAC ((((((....)))..)))	49.8	-69.7
GTGACCGAAAGGTTCCAC ((((((....)))..)))	33.2	-40.3
GTGACCTCGAAAGAGCAC (((..(((....))))))	30.9	-62
GTGACGCGAAAGCGCCAC (((.(((....))).)))	68	-142
GTGACGGGAAACCGTCGC (.(((((....))))).)	62.6	-104
GTGACGGGAAACCGTTAC ((.((((....)))).))	51.9	-93.1
GTGACTGGAAACAATCAC ((((.((....)).))))	36	-84.1
GTGAGACGAAAGTCCCAC (((.(((....))).)))	50.4	-114
GTGAGACGAAAGTCGCAC (((.(((....))).)))	64.5	-133
GTGAGAGAAATCTCAC ((((((....))))))	51.7	-136
GTGAGAGGAAACCCTCAC (((((.(....).)))))	43.5	-110
GTGAGAGGAAACTCCCAC (((.(((....))).)))	36.6	-103
GTGAGAGGAAACTCTCGC (.(((((....))))).)	51.2	-114
GTGAGCCGAAAGGCACAC (((.(((....))).)))	59.8	-121
GTGAGCGAAAGCTACCAC ((((((....)))..)))	35.9	-43.8
GTGAGCGAAAGCTCCAC ((((((....))).)))	48.3	-47.2

Sequence	Tm [1] [°C]	folding enthalpy [2] [kJ/mol]
GTGAGCGAAAGCTCGCAC ((((((....)))..)))	55.1	-48.8
GTGAGCGAAAGCTTCAC ((((((....))).)))	50.9	-80
GTGAGCGAAAGCTTTCAC ((((((....)))..)))	32.3	-44.8
GTGAGCGGAAACACTCAC (((((.(....).)))))	47.7	-183
GTGAGCGGAAACGCTCGC (.(((((....))))).)	62.7	-76.8
GTGAGCGGAAACGTTCAC ((((.((....)).))))	52.8	-172
GTGAGGGGAAACCCTTAC ((.((((....)))).))	44.5	-112
GTGAGTCCGAAAGGACAC (((..(((....))))))	49.6	-54.9
GTGAGTGGAAACACTTGC (..((((....))))..)	36.4	-100
GTGATACGAAAGTACAC (((.(((....))))))	43.7	-108
GTGATAGGAAACCATCAC (((((.(....).)))))	39.3	-146
GTGATAGGAAACTATTAC ((.((((....)))).))	34.1	-108
GTGATCCGAAAGGAACAC (((.(((....))).)))	53.6	-115
GTGATCGAAAGATGACAC ((((((....)))..)))	33.4	-67.9
GTGATCGCGAAAGCGCAC (((..(((....))))))	35.6	-52.5
GTGATCGGAAACGATCAC (((((((....)))))))	68.6	-177
GTGATCGGAAACGATTAC ((.((((....)))).))	48.2	-102
GTGATGACGAAAGTCCAC (((..(((....))))))	35.1	-76.9
GTGATGGGAAACTATCAC (((((.(....).)))))	45.6	-135
GTGATTCCGAAAGGACAC (((..(((....))))))	31.1	-63.8
GTGATTGGAAACAGTCAC ((((.((....)).))))	45.4	-153
GTGCAACGAAAGTTCAC (((.(((....))))))	45.7	-55
GTGCAACGAAAGTTTCAC (((.(((....))).)))	41	-89.7

Sequence	Tm [1] [°C]	folding enthalpy [2] [kJ/mol]
GTGCACGAAAGTGAACAC ((((((....)))..)))	52	-64.4
GTGCACGAAAGTGAGCAC ((((((....)))..)))	51.6	-136
GTGCACGAAAGTGTCAC ((((((....))).)))	54.5	-93.3
GTGCACGAAAGTGTGCAC ((((((....)))..)))	62.6	-142
GTGCACGGAAACGTGTAC ((.((((....)))).))	55.8	-175
GTGCACTCGAAAGAGCAC (((..(((....))))))	45.2	-116
GTGCAGGGAAACTTGCGC (.(((.(....).))).)	42	-130
GTGCATCCGAAAGGACAC (((..(((....))))))	38.2	-49
GTGCCAACGAAAGTTCAC (((..(((....))))))	36.3	-18.3
GTGCCACGAAAGTGCCAC (((.(((....))).)))	47.6	-85.7
GTGCCACGAAAGTGTCAC (((.(((....))).)))	53.1	-126
GTGCCAGGAAACCGGCAC (((((.(....).)))))	59.2	-177
GTGCCCCGAAAGGGACAC (((.(((....))).)))	62.5	-180
GTGCCCGAAAGGGGCCAC ((((((....)))..)))	47.7	-45.6
GTGCCCGAAAGGGTCCAC ((((((....)))..)))	41	-43.3
GTGCCCGAAAGGGTTCAC ((((((....)))..)))	41.1	-49.5
GTGCCCGCGAAAGCGCAC (((..(((....))))))	45.5	-56.7
GTGCCGCCGAAAGGCCAC (((..(((....))))))	60	-38.2
GTGCCGGCGAAAGCCCAC (((..(((....))))))	59.9	-28.5
GTGCCGGGAAACCGGCGC (.(((((....))))).)	67.3	-76
GTGCCGTCGAAAGACCAC (((..(((....))))))	49.7	-25.6
GTGCCTCGAAAGAGCAC (((.(((....))))))	53.5	-119
GTGCGAACGAAAGTTCAC (((..(((....))))))	53.3	-50.5

Sequence	Tm [1] [°C]	folding enthalpy [2] [kJ/mol]
GTGCGACCGAAAGGTCAC (((..(((....))))))	60	-54.6
GTGCGAGCGAAAGCTCAC (((..(((....))))))	59.4	-51.1
GTGCGATCGAAAGATCAC (((..(((....))))))	44.4	-76.3
GTGCGCCCGAAAGGGCAC (((..(((....))))))	64.3	-43.5
GTGCGCCGAAAGGCTCAC (((.(((....))).)))	56.9	-122
GTGCGCGAAAGCGACCAC ((((((....)))..)))	43.8	-43.7
GTGCGCGAAAGCGAGCAC ((((((....)))..)))	57.7	-107
GTGCGCGAAAGCGTTCAC ((((((....)))..)))	39.9	-47.3
GTGCGCGGAAACACGCAC (((((.(....).)))))	59.7	-195
GTGCGGCGAAAGCCACAC (((.(((....))).)))	62.1	-122
GTGCGGGGAAACTCGCAC (((((.(....).)))))	61.2	-168
GTGCGTGGAAACACACAC (((.(((....))).)))	48.6	-159
GTGCGTGGAAACACGCGC (.(((((....))))).)	65.9	-75.3
GTGCGTGGAAACACGTAC ((.((((....)))).))	56.1	-137
GTGCGTGGAAACATGCGC (.((.((....)).)).)	49.5	-124
GTGCGTGGAAACGCGTAC ((.((.(....).)).))	42.7	-45.5
GTGCTAGAAATAGCAC ((((((....))))))	56.5	-169
GTGCTAGGAAACTAACAC (((.(((....))).)))	34.4	-116
GTGCTAGGAAACTAGCGC (.(((((....))))).)	53.5	-166
GTGCTAGGAAACTGGCAC ((((.((....)).))))	53.5	-190
GTGCTCCCGAAAGGGCAC (((..(((....))))))	49.8	-83.1
GTGCTCCGAAAGGACAC (((.(((....))))))	51.9	-115
